The text below walks through data of ChEMBL document CHEMBL5380787, “Optimized M24B Aminopeptidase Inhibitors for CARD8 Inflammasome Activation” (J Med Chem, 2023).

A short description of data set [1]: Drug metabolism in human MV4-11 cell culture supernatant assessed as (S)-1-((2S,3R)-3-amino-2-hydroxy-5-methylhexanoyl)pyrrolidine-2-carboxylic acid formation measured within 30 mins by LC-MS analysis. To be noted: mv4-11, 0.5 h. The data set is classed as ADME, cell-based.
The nature of data set [2]: Stability of the compound in human MV4-11 cells assessed as de-esterification by measuring parent compound remaining measured after 24 hrs by LC-MS analysis. Particulars: read-out: Stability. It is filed as ADME, cell-based. In outline: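 Compound was incubated in conditioned medium from MV4;11 cells for 24 h at 37 °C, and LC/MS then measured intact ester remaining and the de-esterified free acid. n = 3, mean ± SEM.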

Data set [3] has as its system MV4-11. As to the kind of experiment: Cytotoxicity against CASP1 knockout human MV4-11 cells assessed as reduction in cell viability at 0.015 to 100 uM incubated for 24 hrs by celltiter-glo assay. The data set is classed as functional. Particulars: dose 0.015-100 µM. In outline: (§1)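 MV4;11 cells (WT or CASP1−/−), grown in RPMI 1640 with 10% FBS at 37 °C, 5% CO2, plated 2000 cells/well, dosed by pintool across 100 μM to 15.2 nM in three-fold steps for 24 h. Viability by CellTiter-Glo luminescence after 2 min shaking and 10 min at 25 °C. IC50 as mean ± SEM of three biological replicates.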

The test system of data set [4] is MV4-11. As to the kind of experiment: Cytotoxicity against human MV4-11 cells assessed as reduction in cell viability at 0.015 to 100 uM incubated for 24 hrs by celltiter-glo assay. The data set is classed as functional. To be noted: dose 0.015-100 µM. In outline: as §1
A short description of data set [5]: Stability in human MV4-11 cells assessed as retention time of parent compound incubated for 24 hrs by LC/MS analysis. The data set is classed as ADME, cell-based. To be noted: mv4-11, 24 h. In a few lines: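 Compound was held in MV4;11 conditioned medium for 24 h at 37 °C, then LC/MS was run, recording the retention times of the parent ester and its free acid.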

The next data set relates to OCI-AML2. As to the kind of experiment: Induction of cell death in human OCI-AML2 cells assessed as increase in PI uptake at 6.25 uM incubated for 6 hrs by PI staining based fluorescence analysis. The data set is classed as functional. In outline:
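PI flux assay. 2 × 10^4 MV4;11 (WT, CARD8−/− or CASP1−/−) or OCI-AML2 cells in RPMI were given compound at 6.25 μM plus PI at 10 μM final. Fluorescence (Ex/Em 535/617 nm) was read every 5 min at 37 °C for 6 h, baseline-corrected to DMSO and normalized to the maximum response. n = 3.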

Active and inactive are the calls of the source. No cut-off for these calls is given here.

Turning to `COC(=O)[C@@H]1CCCN1C(=O)[C@@H](O)[C@H](N)CC(C)C`, in data set [1], the Drug metabolism result is given as “Metabolite_Detected”. Besides, in data set [2], the remaining at 24 h worked out at 50%. Also, the figures for the Activity in the data set with MV4-11 [3] and in the data set with MV4-11 [4] were 95% and 28%, respectively.

For `COC(=O)[C@H](CC(C)C)NC(=O)[C@@H]1CCCN1C(=O)[C@@H](O)[C@H](N)CC(C)C`, the Retention_time in data set [5] came to 2.82 min. Besides, the outcome in the data set on OCI-AML2 was Active.
